HCV NS3 hel inh – inhibitors of HCV NS3 helicase, primary screen, biochemical, Cy5 molecular beacon fluorescence; Hepatitis C virus NS3 helicase; NS3 helicase DNA unwinding; inhibition, % at 10.9 µM; hit rate 0.56% among 290,000;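 active means inhibition above the mean of all tested compounds plus 3 SD, set per campaign, cut at about 35% in these data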;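 further: 0% = DMSO wells and 100% = thioflavine S control wells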
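assay system = NS3 helicase fragment of HCV | buffer or medium = MOPS pH 6.5, MgCl2, DTT, Tween20, BSA | timing = 60 min unwinding reaction at 25 °C after ATP addition | signal = Cy5 beacon fluorescence read at start and 1 h | read-out basis = % inhibition of unwinding | control set = low DMSO, high thioflavine S at 110 µM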
GPR7 antag – GPR7 receptor antagonists, primary screen, cell-based, fluorescence, single concentration. hit rate 1.1% among 290,000. AID 1861, 2009. Neuropeptides B/W receptor type 1 (Homo sapiens), P48145. inhibition, % at 4.4 µM. GPR7-expressing cells, fluorescence antagonist assay; in the data active means inhibition above about 16%, passing the limit was not always enough;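 further: cells stimulated with the agonist NPW; 0% = agonist with vehicle and 100% = vehicle without agonist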
Target sequence (P48145 whole entry, looked up): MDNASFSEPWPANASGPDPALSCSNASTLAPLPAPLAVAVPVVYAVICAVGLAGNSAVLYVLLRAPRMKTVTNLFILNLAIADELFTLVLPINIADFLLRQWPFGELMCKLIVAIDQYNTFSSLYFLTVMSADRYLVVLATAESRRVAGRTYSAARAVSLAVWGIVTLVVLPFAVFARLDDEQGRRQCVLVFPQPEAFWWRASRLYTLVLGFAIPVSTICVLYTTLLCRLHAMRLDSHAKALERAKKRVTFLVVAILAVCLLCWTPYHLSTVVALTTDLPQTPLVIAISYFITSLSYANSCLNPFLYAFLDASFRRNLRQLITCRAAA
GRK2 aptamer HTS – compounds blocking aptamer binding on GRK2 – biochemical, human GRK2, bead flow cytometry, HTS, primary screen | AID 488847, 2010 | FAM-aptamer displacement from GRK2 | hit rate 0.59% among 330,000 | inhibition of aptamer binding, % at 10 µM | Beta-adrenergic receptor kinase 1 (Homo sapiens), P25098;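 active means inhibition of aptamer binding above 40%, roughly 3 SD of noise, on plates passing a quality check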;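 further: median bead fluorescence of bound FAM aptamer so fluorescent compounds give negative values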
DNA FID counter – compounds displacing fluorescent DNA intercalator, primary screen, artefact control for HCV NS3 helicase inhibitor project, biochemical, FID fluorescence | hit rate 0.17% among 290,000 | DNA fluorescent intercalator displacement | inhibition, % at 7.9 µM; in the data active means inhibition above about 37%;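 further: 0% = vehicle and 100% = reference compound; higher means more ethidium bromide displaced from hairpin DNA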
HCV core dimer – inhibitors of HCV core protein dimerization, primary screen, biochemical, TR-FRET, high-throughput | TR-FRET GST/Flag-core106 dimerization, 1536-well | inhibition, % at 5 µM | hit rate 0.33% among 300,000;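 active means inhibition above the mean of all tested compounds plus 3 SD, set per screening campaign, cut at about 45% in these data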
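Assay system – GST-tagged and Flag-tagged HCV core protein residues 1-106 · Quantity – core106 proteins, GST 13.5 nM and Flag 17 nM · Benchmarks – unlabelled core106 and no-GST-core106 wells · Read-out basis – percent inhibition of core106 dimerization signal · Detection – time-resolved FRET, ex 340 nm, em 617 and 671 nm · Schedule – 4 h at 22.5 °C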
DAGLB inhibitor – DAGLB lipase inhibitors, primary screen, biochemical, fluorescence, HTS. Diacylglycerol lipase-beta (Homo sapiens), Q8NCG7. HEK293T DAGLB membrane lysate, EnzChek fluorogenic substrate. inhibition, % at 5.17 µM. hit rate 0.059% among 340,000. AID 504411, 2011; in the data active means inhibition above about 34%;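 further: 0% = enzyme with vehicle and 100% = wells lacking enzyme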
GRK2 inh confirm – GRK2 aptamer-displacing inhibitors, retest, confirmation, biochemical, cherry pick 1, bead flow cytometry; bead-bound GRK2, FAM-aptamer displacement; AID 504451, 2011; shares compounds with GRK2 aptamer HTS; aptamer displacement, % at 10 µM; hit rate 4% among 2,000;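 active means aptamer displacement above 40%, near three times the noise of non-fluorescent compounds, on plates passing quality checks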;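 further: negative values mostly reflect intrinsic compound fluorescence rather than true enhancement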
Aptamer quench 1 – fluorescent aptamer quenching in GRK2 counter-screen dose response; Fluorescent RNA aptamer beads, flow cytometry; active compounds read high; fluorescence change (kMESF span), kMESF (no concentration beside the values); shares compounds with GRK2 aptamer HTS; 110 tested, under 10 active; AID 504521;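 active means compounds whose bead fluorescence drops by more than 37 kMESF across the dose range, marking them as dye quenchers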
Aptamer quench SP – quenches fluorescent RNA aptamer, GRK2 hit artifact; shares compounds with GRK2 aptamer HTS; Carboxyfluorescein RNA aptamer on beads, flow cytometry quenching; active compounds read low; fluorescence response (% of DMSO), % at 10 µM; 2,000 tested, under 10 active; AID 504580;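 active means compounds that quench the bead-bound fluorescent RNA probe, cutting fluorescence to under half of the solvent control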;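 further: counterscreen run without GRK2 so only probe quenching by compound is measured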
GRK2 confirm 2 – GRK2 aptamer-displacing inhibitors, hit retest, confirmation, biochemical, cherry pick 2, bead flow cytometry | shares compounds with GRK2 aptamer HTS | bead-bound GRK2, FAM-aptamer displacement | inhibition of aptamer binding, % at 10 µM | 360 tested, under 10 active | AID 504782, 2011;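 active means inhibition of aptamer binding above 40%, about triple the noise seen with nonglowing compounds, on plates passing quality control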;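 further: negative values mostly come from compounds that fluoresce themselves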
FAM quench SP – aptamer fluorescence quenching in GRK2 counter-screen; shares compounds with GRK2 aptamer HTS; carboxyfluorescein RNA aptamer beads, flow cytometry quenching; active compounds read low; fluorescence response vs DMSO, % at 10 µM; 360 tested, under 10 active; AID 588494;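 active means response vs DMSO under 50%, meaning signal dropped by over half, treated as fluorescence quencher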;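 further: labelled aptamer on streptavidin beads without GRK2 as a quench counter-screen; 100% = bead fluorescence of DMSO wells and lower means quenching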
* = called active by the depositor; . = no result given. An excerpt weighted towards active compounds, which were near 2.2% of everything screened.

SMILES	HCV NS3 hel inh	GPR7 antag	GRK2 aptamer HTS	DNA FID counter	HCV core dimer	DAGLB inhibitor	GRK2 inh confirm	Aptamer quench SP	others
Cn1c(SCC(=O)CC(=O)Nc2ccccc2)nnc1-c1ccc(O)cc1	8	-2	3	-15	-13	5	.	.
CN=c1scc(C)n1/N=C/c1ccc2c(c1)OCO2	0	-4	91*	-4	-20	-5	-1	101
CC(OC(=O)c1ccc([N+](=O)[O-])s1)C(=O)NC1CCCCC1C (centres undefined)	.	.	33	.	.	-2	2	96
COc1ccc(-c2nnn(CC(=O)N(Cc3ccccc3Cl)C(C(=O)NCC3CCCO3)c3ccco3)n2)cc1 (centres undefined)	-6	-10	2	-5	3	-2	.	.
Cc1cc(C(=O)Nc2cccc(-c3ccc(N4CCOCC4)nn3)c2)ccc1[N+](=O)[O-]	.	.	0	.	-7	-1	.	.
CCOc1ccc(NC(=O)c2ccc3c(c2)OCCO3)cc1S(=O)(=O)N(CC)CC	.	.	2	.	.	-1	.	.
COc1ccccc1CNC(=O)C1COc2ccccc2O1 (centres undefined)	2	-2	52*	-9	3	-2	2	100
CSCCC(NS(=O)(=O)c1ccccc1F)C(=O)NCc1cccs1 (centres undefined)	.	.	61*	.	.	2	1	116
COc1ccccc1NC(=O)C1Cc2ccccc2CN1C(=O)c1ccco1 (centres undefined)	8	-2	1	-21	21	0	.	.
CCCN(C(=O)COC(=O)CSc1ccc([N+](=O)[O-])cc1)C1CCS(=O)(=O)C1 (centres undefined)	.	.	14	.	.	-6	.	.
COc1ccc(OCCn2c(=N)n(CCO)c3ccccc32)cc1	-3	-1	0	8	-8	0	.	.
O=C(O)CSCC(=O)N(c1ccccc1)c1ccccc1	5	-18	3	3	1	-3	.	.
O=C(Cn1ccc(=O)[nH]c1=O)Nc1nccs1	.	.	.	.	.	2	.	.
CCCCCOc1ccc(/C=N/NC(=O)c2nnn(-c3nonc3N)c2CN2CCCCCC2)cc1	.	.	55*	.	-2	2	2	105
Cc1ccc(C)c(S(=O)(=O)NCC(=O)Nc2ccc3c(c2)OCO3)c1	-1	0	0	-14	.	-3	.	.
COc1ccc(CNC(=O)c2cc3c(=O)n4cccc(C)c4nc3n(CC3CCCO3)c2=N)cc1 (centres undefined)	-19	-3	0	21	0	-4	-2	97
Cc1cc(/C=N\NC(=O)COc2cccc3cccnc23)c(C)n1-c1ccc(Br)cc1	-6	-11	55*	-15	23	-1	-8	123
CC1(C)CC(=O)C(C(C2=C(O)CC(C)(C)CC2=O)c2ccco2)C(=O)C1 (centres undefined)	31	-4	94*	-18	-3	1	-1	104
CCc1ccc(N(CC)C(=O)c2cn(C)c(=O)c3ccccc23)cc1	-1	-13	29	-34	-3	-2	0	102
COc1ccc(CN=Cc2c(C(=O)O)[nH]c3ccccc23)cc1	2	-4	2	2	2	0	.	.
Cc1ccc(C(=O)NCC(c2ccc(F)cc2)N2CCOCC2)cc1S(=O)(=O)N1CCOCC1 (centres undefined)	.	.	.	.	.	2	.	.
COc1ccc(NC(=O)N(Cc2ccc3c(c2)OCO3)C2CC(=O)N(c3ccc(OC)cc3)C2=O)cc1 (centres undefined)	0	-6	99*	-4	-3	-1	1	101
CC(=O)N/C(=N/c1nc(C)cc(C)n1)Nc1cccc(C)c1C	-4	-15	17	-25	4	0	0	98
Cc1nc(Cl)c(C(=O)NC(=O)Nc2cccc(C(F)(F)F)c2)c(C)c1[N+](=O)[O-]	2	-13	0	-1	3	1	.	.
Cn1cc(CCC(=O)N2CCCC(CCC(=O)NCc3ccccc3F)C2)cn1 (centres undefined)	6	8	0	-3	4	-1	.	.
SMILES	HCV NS3 hel inh	GPR7 antag	GRK2 aptamer HTS	DNA FID counter	HCV core dimer	DAGLB inhibitor	GRK2 inh confirm	Aptamer quench SP	others
CCOC(=O)C(C)Sc1nc2c(c(=O)[nH]c(=O)n2C)n1C/C=C(/C)Cl (centres undefined)	-5	-6	58*	-28	2	3	58*	97	Aptamer quench 1=-0.8
CCCN(CC(=O)Nc1ccccc1OC)C(=O)c1ccc2c(c1)NC(=O)C(C)S2 (centres undefined)	.	.	0	.	.	3	.	.
O=C(Sc1n[nH]c(=O)[nH]c1=O)c1ccccc1	.	.	.	.	.	2	.	.
CC(=O)Nc1cccc(NC(=O)Cc2cccs2)c1	0	-15	2	-3	23	0	.	.
Cc1cc(C)cc(NC(=O)COC(=O)c2ccc3c(c2)OCCO3)c1	.	.	100*	.	.	-3	-3	102
CC(NC(=O)C1CCCN(S(=O)(=O)N2CCOCC2)C1)c1ccccc1 (centres undefined)	-5	-4	2	-4	-5	0	-1	95
CC(Oc1ccccc1)c1ccnn1S(C)(=O)=O (centres undefined)	2	-1	38	-1	2	1	1	98
COc1cc(-c2nc(-c3ccc(NC(=O)c4ccc(Br)o4)cc3)no2)cc(OC)c1OC	-3	-5	82*	-6	5	-3	-2	99
N#Cc1c(-c2ccc(Cl)cc2)cc(-c2cccs2)nc1SCC(=O)O	5	-3	3	4	-20	6	.	.
COC(=O)C1CCCCN1C(=O)c1ccc2oc(Cc3ccccc3)nc2c1 (centres undefined)	6	-15	2	-55	.	-3	.	.
COc1ccc(C(C(=O)NC2CCCC2)N(C(=O)c2snc(-c3ccc(F)cc3)c2N)c2ccc(F)cc2)cc1 (centres undefined)	-7	13	72*	6	30	-4	8	103

Screening results (PubChem)
